# Compound activity deposited in PubChem BioAssay by Broad Institute.
# Most compounds without a hit are left out; they make up all but 3.2% or so of the library.
# PfHsp90 yeast 2: growth inhibition of PfHsp90-expressing yeast, primary screen, antimalarial PfHsp90 inhibitor project, S. cerevisiae, BacTiter-Glo luminescence, single point, set 2; inhibition, % at 9.4 µM; 310,000 compounds, 0.32% hits; BacTiter-Glo ATP, 48 h; yeast lacking PDR1 and PDR3 efflux regulators;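 active = every replicate shows inhibition above about 80%, whatever the replicate mean, limit read from the data; inconclusive = mean inhibition reaches the set limit but some replicate falls short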;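 note: 0% = DMSO neutral controls and 100% = 20 µM radicicol positive controls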
# DENV2 CPE rescue: inhibitors of DENV2 cytopathic effect, primary screen, cell-based, plate reader, single concentration; CPE inhibition, % at 9.99 µM; AID 651640, 2012; DENV2-infected cells, cytopathic effect rescue; 350,000 compounds, 1.7% hits; in the data active = CPE inhibition above about 20%, passing the limit was not always enough; inconclusive = no clear call, values can overlap the other calls; tested in BHK-21 cells;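 note: 0% = median of neutral control wells and 100% = median of positive control wells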
# MLL AF4-AF9 inh: inhibitors of AF4 peptide binding to AF9, primary screen, biochemical, AlphaScreen, biotin-AF4 peptide, FLAG-AF9, single point. 350,000 compounds, 0.47% hits. Protein AF-9 (Homo sapiens), P42568. inhibition, % at 10 µM;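 active = every replicate reaching a set inhibition limit, whatever the replicate mean, cut at about 25% in these data; inconclusive = mean inhibition reaches that limit but some replicates miss it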;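 note: 0% = plate neutral control median and 100% = total signal loss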
# Target sequence (P42568 whole entry, looked up): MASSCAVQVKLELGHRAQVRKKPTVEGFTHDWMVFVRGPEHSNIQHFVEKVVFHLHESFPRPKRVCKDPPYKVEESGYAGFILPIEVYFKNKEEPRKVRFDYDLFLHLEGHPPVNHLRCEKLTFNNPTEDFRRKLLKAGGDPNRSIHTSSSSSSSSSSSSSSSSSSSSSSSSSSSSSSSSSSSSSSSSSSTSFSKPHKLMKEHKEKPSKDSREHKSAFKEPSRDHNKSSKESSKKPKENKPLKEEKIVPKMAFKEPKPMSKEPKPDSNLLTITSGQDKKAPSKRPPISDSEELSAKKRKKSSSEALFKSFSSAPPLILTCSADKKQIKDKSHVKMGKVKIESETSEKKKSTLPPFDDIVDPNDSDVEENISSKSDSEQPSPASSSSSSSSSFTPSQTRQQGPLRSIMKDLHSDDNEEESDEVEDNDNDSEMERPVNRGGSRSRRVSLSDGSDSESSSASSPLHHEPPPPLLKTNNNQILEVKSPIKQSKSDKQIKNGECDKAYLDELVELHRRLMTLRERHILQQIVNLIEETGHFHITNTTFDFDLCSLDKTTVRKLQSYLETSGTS
# Cneo AK release: Cryptococcus neoformans cell lysis inducers, primary screen, AK release luminescence, single concentration. C. neoformans lysis, adenylate kinase release luminescence, 4 h; normalised: neutral wells 0, clomiphene wells 100. lysis activity, % at 15 µM. 360,000 compounds, 0.2% hits. AID 651654, 2012;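 active = mean lysis activity across replicates of at least 80%, whatever share of replicates individually reach that level; inactive = mean lysis activity below 80%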
#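 Test system: log-phase Cryptococcus neoformans yeast cells. Input: 5 × 10^6 yeast cells/mL. Medium: fresh YPD growth medium. Doses: single dose. Incubation: static 4 h at 37 °C with compound, 1 h detection. Measured by: luminescent adenylate kinase detection reagent. Read-out: signal increase indicating cell lysis. Benchmarks: Clomiphene.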
# rRNA inh HTS: reduced GFP signal of wild-type E. coli, primary screen, bacterial rRNA inhibitor project, GFP/RFP fluorescence, OD600, single point; AID 720706, 2013; E. coli WT GFP vs humanized-ribosome RFP mutants, 24 h; stronger effect = lower value; DMSO median 0, no signal -100; GFP signal change (wild-type ribosome), % (no concentration beside the values); 350,000 compounds, 1.6% hits;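 active = significant combined selectivity score with lowered wild-type GFP, culture density cut under 30%, mutant RFP and density less affected; inactive = any of these conditions unmet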
# S100A4 inh HTS: inhibitors of S100A4-myosin IIA peptide binding, primary screen, biochemical, fluorescence polarization, TAMRA-MyoIIA peptide; Protein S100-A4 (Homo sapiens), P26447; inhibition, % at 10.7 µM; 360,000 compounds, 0.14% hits; AID 652163, 2013;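 active = mean inhibition of at least 70% across replicates, with every replicate also reaching that level; inconclusive = mean inhibition reaches 70% but some replicates fall short; inactive = mean inhibition below 70%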
# Target sequence (P26447 whole entry, looked up): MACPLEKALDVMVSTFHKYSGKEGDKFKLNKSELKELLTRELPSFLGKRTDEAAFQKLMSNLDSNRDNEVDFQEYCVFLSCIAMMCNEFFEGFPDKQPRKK
#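 assay system = human S100A4 monomer with TAMRA-labelled myosin IIA peptide | also added = labelled myosin peptide probe, 5 nM | incubation = 5 min between mix addition and reading | control set = DMSO and TFP controls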
# AID977621: growth inhibition of wild-type GFP E. coli, dose response, H69 mutant RFP, cherry-pick; shares compounds with rRNA inh HTS; E. coli wild-type GFP strain growth, fluorescence, 24 h; activity change, negative = inhibition at 50 µM; 1,900 tested, under 10 active;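 active = Wild-type ribosome reporter drop at least double the humanized mutant ribosome reporter drop, growth loss under a set limit; inconclusive = no clear call, values can overlap the other calls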;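 note: wild-type GFP and H69 mutant RFP strains grown together 50/50 in each well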
# AID977628: E. coli growth inhibition, wild-type GFP versus h24 humanized RFP strain, dose response, h24 mutant RFP vs wild-type GFP, cherry-pick; shares compounds with rRNA inh HTS; E. coli WT GFP strain growth, fluorescence, 24 h; activity change, negative = inhibition at 50 µM; 1,900 tested, under 10 active;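 active = compound lowering the normal-ribosome reporter at least twice as much as the humanized-ribosome reporter, growth loss under a set limit; inconclusive = no clear call, values can overlap the other calls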;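 note: wild-type GFP and h24 humanized RFP strains co-cultured 1 to 1 per well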
# * = called active by the depositor; ? = inconclusive; / = no result given; ! = not active in a repeat; [ ] = another dose, or the depositor's remark.
SMILES,PfHsp90 yeast 2,DENV2 CPE rescue,MLL AF4-AF9 inh,Cneo AK release,rRNA inh HTS,S100A4 inh HTS,AID977621,AID977628
O=C(Nc1ccc(-c2nnc3n2CCCCC3)cc1)c1cc2ccccc2o1,8.6,5.4,0.2,/,-20.4*,-5.0,-7.44,-3.19
Cc1ccc(-c2nc(CN3CCCCC3c3cccc(F)c3)c(C)o2)o1 (stereo not drawn),-2.0,-2.4,7.5,/,-18.4*,-6.5,-5.88,-14.6
CCS(=O)(=O)N1CCN(c2ccc([N+](=O)[O-])c(NCC3CCCO3)c2)CC1 (stereo not drawn),-11.2,-2.9,1.0,/,-21.4*,1.8,0.779,-5.83
C[C@@H]1CN([C@@H](C)CO)C(=O)Cc2cc(NC(=O)C3CC3)ccc2O[C@@H]1CN(C)Cc1ccc(C(=O)O)cc1,/,2.4,-6.6,9.2,3.7,28.5,/,/
Cn1c(CO)cnc1SCC(=O)c1ccc(Br)cc1,-23.2,-1.2,-0.8,/,-20.7*,-2.8,1.81,-5.83
O=C(O)CSc1nc2ccccc2n1C1CCCCC1,27.3,5.0,-3.7,/,-22.2*,-2.4,-9.22,/
Cc1ccc(-c2n[nH]c(S(C)(=O)=O)c2C#N)cc1,10.0,-4.9,/,/,-21.4*,-10.0,-20,?
CCCCC(=O)N(Cc1ccc2c(c1)OCO2)Cc1nc2ccccc2c(=O)[nH]1,-8.8,1.4,1.7,/,-23.3*,2.1,/,-3.76
CNC(=O)CSCc1c(Cl)cccc1Cl,10.0,/,/,-4.9,/,/,/,/
COc1ccc(NC(=O)N(C)C[C@@H]2Oc3ncc(-c4ccc(C#N)cc4)cc3C(=O)N([C@@H](C)CO)C[C@@H]2C)cc1,/,-6.3,-2.3,0.9,-2.7,2.4,/,/
Cc1cccc(-c2ccc([C@H]3[C@@H](CO)N4CCCCN(S(=O)(=O)c5ccccc5C)C[C@H]34)cc2)c1,/,1.9,4.0,0.0,-40.8,-3.6,0.845,/
Cc1noc(C)c1NC(=O)Nc1ccc2c(c1)C(=O)N([C@H](C)CO)C[C@H](C)[C@@H](CN(C)C(=O)Nc1ccc3c(c1)OCO3)OCCCC[C@@H](C)O2,/,2.3,-0.4,0.4,-37.4*,-7.5,-2.51[23.5 µM],?
COC(=O)c1cn(C(=O)c2ccc(OC)cc2)c2ccccc12,-8.5,17.2,-6.3,-3.8,-25.8*,-6.3,2.36,-9.2
Cc1ccc(S(=O)(=O)N2[C@@H](Cc3ccccc3)CO[C@H]2CC(=O)c2cccc3ccccc23)cc1,/,-2.3,0.1,/,14.8,-1.4,/,/
CCS(=O)(=O)Nc1ccc2c(c1)C(=O)N(C)C[C@@H](OC)[C@H](C)CN(C(C)=O)[C@@H](C)CO2,/,-0.6,1.5,-0.3,1.7,-2.1,/,/
CCN1C(=O)C(CC(=O)Nc2ccc(F)cc2)N(CCCN2CCN(c3ccc(F)cc3)CC2)C1=S (stereo not drawn),/,-6.9,6.0,/,-52.9*,-15.4,-4.84,?
COc1ccc(NC(=O)c2ccc(COc3ccccc3Br)o2)c(OC)c1,/,4.1,-10.9,1.6,-16.4*,-0.4,-12,-0.848
COc1ccc(-c2ccc3n(c2=O)C[C@@H]2N[C@H]3[C@H](C(=O)N3CCCCC3)[C@H]2CO)cc1,/,0.0,-1.2,/,1.6,3.3,/,/
O=C(CSCc1c(Cl)cccc1Cl)NCc1ccccn1,18.3,4.0,-1.1,/,-22.8*,-45.3,-5.63,-2.1
C[C@@H]1CN([C@H](C)CO)C(=O)c2cc(NC(=O)Nc3ccc(F)cc3)ccc2O[C@H]1CN(C)C,/,16.4,-1.4,-3.3,3.8,-5.0,/,/
O=C(NCCc1ccc(Cl)cc1)c1ccc2nc[nH]c2c1,3.9,-2.6,-0.4,/,-31.8*,2.5,/,?
Nc1cccn2c(-c3ccc(Cl)cc3)cnc12,6.4,0.0,9.6,/,-5.8,-2.2,/,/
COc1cc(/C=N/Nc2ccccc2)ccc1O,-14.5,5.9,5.1,-0.2,-1.7,-15.1,/,/
O=C(OCC(=O)N1CCOCC1)c1cccc(S(=O)(=O)N2CCCc3ccccc32)c1,30.1,?,/,/,-17.8*,-3.8,-8.21,?
Clc1ccc(-c2cn(-c3ccccc3)c3[n+]2CCS3)cc1,-27.3,-0.3,0.0,/,-18.0*,2.4,-12.1,?
SMILES,PfHsp90 yeast 2,DENV2 CPE rescue,MLL AF4-AF9 inh,Cneo AK release,rRNA inh HTS,S100A4 inh HTS,AID977621,AID977628
COCCNC(=O)C[C@@H]1CC[C@@H]2[C@@H](COc3ccc(NC(=O)COC)cc3C(=O)N2C)O1,/,3.1,-0.2,-2.2,0.1,-10.5,/,/
COc1ccc2c3c([nH]c2c1)[C@@H](CO)N(C(=O)CN1CCOCC1)CC31CN(C)C1,/,/,/,/,6.9,/,/,/
COc1ccc(NC(=O)Nc2cccc3c2O[C@H](CN(C)S(=O)(=O)c2ccc(Cl)cc2)[C@@H](C)CN([C@H](C)CO)C3=O)cc1,/,-4.9,-1.2,-0.9,-5.1,15.4,/,?
O=C1CCCc2ccccc2N1Cc1ccccc1,-4.3,7.7,1.1,/,-27.8*,-2.4,-7.87,-11.9
O=C(COC(=O)C1CC1)Nc1nc(-c2ccc(F)c(F)c2)cs1,/,4.6,-4.1,-0.2,-24.0*,-0.2,-6.52,/
CC(CNC(=O)CN1C(=O)CCSc2ccccc21)c1ccccc1 (stereo not drawn),-39.9,-11.8,-0.6,0.8,-2.2,-13.5,/,/
c1ccc2c(c1)nc(N1CCCCCC1)c1ccccc12,-18.5,-0.5,/,/,-30.6*,-2.4,-21.5,/
CN1C(=O)c2cc(NC(=O)Nc3ccccc3)ccc2OC[C@H]2O[C@@H](CC(=O)O)CC[C@H]21,/,/,/,-3.6,0.7,/,/,/
Cc1ccccc1S(=O)(=O)N1C[C@H](O)COC[C@H]2O[C@H](CC(=O)NCc3ccccc3Cl)CC[C@@H]21,/,?,2.1,-0.9,1.8,1.7,/,/
CC(C)Oc1nc(-c2ccccc2Cl)nc2ccccc12,-15.1,-4.7,-3.3,/,-18.2*,4.0,/,-11
N#C[C@@H]1[C@H](c2ccc(-c3ccccc3)cc2)[C@@H](CO)N1C(=O)Cc1ccccc1,/,-5.4,0.5,-0.3,-45.3,-2.0,/,/
CC(C)CC#Cc1ccc([C@@H]2[C@@H](CO)N3C(=O)CN(C(=O)NC4CCCCC4)C[C@H]23)cc1,/,7.9,1.9,/,-10.4,1.8,/,/
C[C@H](CO)N1C[C@H](C)[C@@H](CN(C)C(=O)Nc2cccc3ccccc23)OCCCC[C@H](C)Oc2ccc(NS(=O)(=O)c3cn(C)cn3)cc2C1=O,/,-19.3,2.7,-18.6,8.8,-2.1,/,/
CO[C@H]1CN(C)C(=O)c2ccc(NS(=O)(=O)c3cn(C)cn3)cc2OC[C@H](C)N(CC2CC2)C[C@H]1C,/,?,-2.4,-13.9,1.6,6.5,/,/
C[C@H](CO)N1C[C@H](C)[C@@H](CN(C)Cc2ccccc2)Oc2ccc(N(C)C)cc2C1=O,/,-0.7,-4.0,-1.9,4.6,-5.8,/,/
O=C(Nc1ccc2c(c1)OCCO2)c1cccnc1Oc1ccc(Cl)cc1,12.9,2.3,2.6,/,-27.2*,-8.7,-7.14,/
